Bioassay records as filed in PubChem.
RGS4 inh = human RGS4 inhibition | HEK293 M3R/RGS4 inducible, Fluo-4 calcium flux; hits give high values; triggered by carbachol at its EC20 | B-score at 10 µM | 310,000 tested, 0.45% active | AID 463165;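 active means B-score, a plate-corrected calcium signal, over three deviations above library mean, with baseline fluorescence within five deviations of library mean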;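 further: RGS4 expression induced by doxycycline in cells with stable M3 receptor; B-score is computed from the integrated fluorescence ratio over baseline after carbachol; higher B-score means a larger calcium signal and so more RGS4 inhibition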
MrgX1 PAM = allosterically activates human MrgX1 receptor signaling | B-score at 10 µM | 310,000 tested, 0.63% active | MrgX1-HEK293, Fluo-4 calcium flux, FDSS; hits give high values | Q96LB2;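 active means plate-corrected calcium response at least 3 library SD above typical, normal starting fluorescence, not activating the receptor alone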;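 further: compound read alongside a low EC10 to EC30 dose of BAM8-22 agonist; peak minus trough fluorescence over baseline measured at the second addition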
RGS4 pot = potentiators or activators of RGS4. B-score at 10 µM. HEK293 M3R/inducible RGS4, carbachol calcium flux Fluo4; hits give low values. AID 463111. 310,000 tested, 0.92% active;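 active means B-score of the integrated calcium signal more than 4 SD below the library mean, with starting fluorescence not abnormally high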;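 further: negative B-score means reduced calcium response which marks RGS4 activation or potentiation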
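System: HEK293 FlpIn-TREx cells, stable M3R, doxycycline-inducible RGS4. Timing: overnight RGS4 induction, 30 min dye load 37 °C, 20 min compound RT. Also added: carbachol, ECmax concentration. Measured by: Fluo4 fluorescence kinetic imaging of calcium. Evaluation: integrated calcium ratio converted to B score.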
MrgX1 antagonist = antagonists of human MrgX1 receptor; Q96LB2; MRGX1-HEK293 calcium flux, Fluo-4, BAM8-22 antagonism; hits give low values; B-score at 10 µM; 310,000 tested, 1.3% active;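 active means calcium-response B-score plate-corrected more than 3 library SD below zero, starting fluorescence within 5 deviations, no agonist response on first addition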;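 further: peak minus trough fluorescence over baseline after final BAM8-22 challenge near maximal dose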
KCC2 mod = KCC2 (human) Cl- transport modulation. Q9H2X9. KCC2 cells, thallium flux FluoZin-2 fluorescence. B-score of Tl+ flux slope (higher = more flux/activation; lower = inhibition) at 10 µM. 190,000 tested, 2.2% active. AID 1456;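 active means thallium flux slope and its plate-corrected score both differing from the plate sample mean at a set confidence after two filtering rounds, in either direction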;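 further: slope of fluorescence scaled to starting intensity during 10 to 20 s after thallium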
MrgX1 agonist = human MrgX1 receptor agonism, primary screen. MrgX1-HEK293 cells, Fluo-4 calcium fluorescence, agonist mode; hits give high values. AID 588627. B-score at 10 µM. 310,000 tested, 0.44% active. Q96LB2;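 active means calcium response B-score plate-corrected fluorescence ratio at least 3 library SD, with starting fluorescence B-score inside 5 SD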
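System – MrgX1-expressing HEK293 cells · Incubation – cells plated overnight, dye loaded 0.5 h 37 °C, 0.5 h room temperature · Technique – kinetic Fluo-4 NW fluorescence of intracellular calcium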
MrgX1 ant reconf = reconfirmed antagonist of human MrgX1 receptor signaling. shares compounds with MrgX1 antagonist. MrgX1-HEK293, BAM8-22 calcium flux, Fluo-4; hits give low values. remaining BAM8-22 calcium response % of control (hits give low values), % at 10 µM. 2,300 tested, 19% active;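 active means remaining agonist calcium response no higher than 100% minus 3 SD of agonist-only control wells, with starting fluorescence near control levels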;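 further: agonist BAM8-22 given at a near maximal EC90 to ECmax level; peak minus minimum fluorescence divided by baseline after agonist addition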
HEK293 Ca flux = MrgX1 antagonist counter-screen hit in parental HEK293 cells; 4,000 tested, 2% active; shares compounds with MrgX1 antagonist; fluorescence ratio F(max-min)/F0 at 10 µM; Fluo-4 calcium fluorescence, FDSS;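 active means duplicate-averaged calcium fluorescence ratio at least three times the standard deviation of buffer wells, a nonspecific response in parental cells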
HEK293 Ca counter = activity in parental HEK293 cells without MrgX1; fluorescence ratio F(max-min)/F0 at 10 µM; parental HEK293 calcium flux, Fluo-4 fluorescence ratio; hits give high values; 4,000 tested, 0.4% active; AID 624114; shares compounds with MrgX1 antagonist;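 active means calcium fluorescence ratio, averaged over duplicates, at least 3 SD of the buffer-well ratio, meaning a nonspecific response in receptor-free cells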;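 further: untransfected parental HEK293 lacking MrgX1 used as counterscreen for MrgX1 allosteric activators; fluorescence change taken during the second addition on a kinetic imager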
HEK293 Ca cntr2 = activity in parental HEK293 cells lacking MrgX1 receptor; Fluo-4 calcium fluorescence (FDSS); hits give high values; fluorescence ratio F(max-min)/F0 at 10 µM; 4,000 tested, 8.7% active; shares compounds with MrgX1 antagonist;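 active means calcium fluorescence ratio at least three times the spread of buffer wells, meaning a non-specific response in parental cells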
Numbers without * were called inactive; i = inactive; x = not tested or not shown; ! = not confirmed by another sample. This is a sample that favours compounds with a hit; in the whole collection about 4.7% have one here.

SMILES | RGS4 inh | MrgX1 PAM | RGS4 pot | MrgX1 antagonist | KCC2 mod | MrgX1 agonist | MrgX1 ant reconf | HEK293 Ca flux | HEK293 Ca counter | HEK293 Ca cntr2
O=C(CCc1nnc(Cc2ccc(-c3ccccc3)cc2)o1)NCCc1ccccn1 | i | i | i | i | -1.47 | i | x | x | x | x
COc1ccccc1Nc1ccc2nonc2c1[N+](=O)[O-] | i | i | i | i | x | i | x | x | x | x
CCN=C(NCC)SC1CC(=O)N(c2ccccc2)C1=O (centres undefined) | i | i | i | -8.16* | 0.348 | i | i | i | i | i
Cc1ccc(-c2[nH][nH]c(=O)c(=O)c2N=Nc2ccccc2)cc1 | i | i | i | i | 0.377 | i | x | x | x | x
O=c1cc(NS(=O)(=O)c2ccccc2)nc(SCc2c(Cl)cccc2Cl)[nH]1 | i | i | i | -5.14* | -0.111 | i | i | i | i | i
CCOC(=O)C1=C(CSc2nc3c(cc2C#N)CN(C)CC3)OC(N)=C(C#N)C1c1ccc(F)cc1 (centres undefined) | i | i | i | -5.39* | 0.144 | i | i | i | i | i
COc1ccc(Nc2nc(N)nc(CSc3nnc(N)s3)n2)cc1 | i | i | i | i | 0.846 | i | x | x | x | x
CCc1cc(=O)[nH]c(SCc2cccnc2)n1 | i | i | i | i | x | i | x | x | x | x
CC(N)C12CC3CC(CC(C3)C1)C2 (centres undefined) | i | i | i | -4.98*! | 0.0431 | i | i | i | i | i
Cc1cc(C)c(C(N)=O)c(NC(=O)Nc2ccccc2Cl)n1 | i | i | i | -4.55* | -0.187 | i | i | i | i | i
COc1cc(Br)c(CC(=O)NC2CC2)cc1OC | i | i | i | i | x | i | x | x | x | x
Cc1n[nH]c(=O)c2c(NC(=O)CSc3nnc(-c4ccncc4)n3C)oc(C)c12 | i | i | i | -7.07* | x | i | i | i | i | i
CCN1C(=O)C(NC(C)=O)c2cc(Br)ccc21 (centres undefined) | i | i | i | i | x | i | x | x | x | x
CC(C)Oc1ccc(CNC(=O)CCC(=O)N2CCSc3ccccc32)cc1 | i | i | i | i | x | i | x | x | x | x
CCOc1ccc(S(=O)(=O)N2CCCC(C(=O)NCC3CCCO3)C2)cc1Cl (centres undefined) | i | i | i | i | x | i | x | x | x | x
OCc1nc2ccccc2n1CCCCOc1ccccc1 | i | i | i | i | x | i | x | x | x | x
CCN1c2ccc(S(=O)(=O)N3CCOCC3)cc2N(Cc2ccc(OC)cc2)C1C (centres undefined) | i | i | i | -4.71* | 0.0596 | i | i | i | i | i
COc1ccc(Nc2nc(N)nc(CSc3nccn3C)n2)cc1 | i | i | i | -4.88* | -0.597 | i | i | i | i | i
CC(=O)NC1C(=O)N(CCN2CCOCC2)c2ccc(Cl)cc21 (centres undefined) | i | i | i | -8.71* | x | i | i | i | i | i
